Key:
[1] = system: A549; assay: (§1) Cytotoxicity potentiation of Topotecan in human lung carcinoma A549 cells by the compound as potentiation factor at 50% growth inhibition; format: functional
Procedure, shortened: (§2)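 Cells were seeded 16–24 h before treatment, then exposed continuously for 5 days to increasing concentrations of temozolomide or topotecan, with or without 0.4 μM PARP-1 inhibitor. Final DMSO was 1%. Relative cell number was measured by SRB assay. Growth IC50 values came from point-to-point analysis of growth curves. PF50 = IC50 of cytotoxic agent alone / IC50 with inhibitor. Data are mean ± SEM of three independent experiments.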

[2] = molecular target: T1, Poly [ADP-ribose] polymerase 1 (Homo sapiens, UniProt P09874)
T1 sequence (P09874 whole entry): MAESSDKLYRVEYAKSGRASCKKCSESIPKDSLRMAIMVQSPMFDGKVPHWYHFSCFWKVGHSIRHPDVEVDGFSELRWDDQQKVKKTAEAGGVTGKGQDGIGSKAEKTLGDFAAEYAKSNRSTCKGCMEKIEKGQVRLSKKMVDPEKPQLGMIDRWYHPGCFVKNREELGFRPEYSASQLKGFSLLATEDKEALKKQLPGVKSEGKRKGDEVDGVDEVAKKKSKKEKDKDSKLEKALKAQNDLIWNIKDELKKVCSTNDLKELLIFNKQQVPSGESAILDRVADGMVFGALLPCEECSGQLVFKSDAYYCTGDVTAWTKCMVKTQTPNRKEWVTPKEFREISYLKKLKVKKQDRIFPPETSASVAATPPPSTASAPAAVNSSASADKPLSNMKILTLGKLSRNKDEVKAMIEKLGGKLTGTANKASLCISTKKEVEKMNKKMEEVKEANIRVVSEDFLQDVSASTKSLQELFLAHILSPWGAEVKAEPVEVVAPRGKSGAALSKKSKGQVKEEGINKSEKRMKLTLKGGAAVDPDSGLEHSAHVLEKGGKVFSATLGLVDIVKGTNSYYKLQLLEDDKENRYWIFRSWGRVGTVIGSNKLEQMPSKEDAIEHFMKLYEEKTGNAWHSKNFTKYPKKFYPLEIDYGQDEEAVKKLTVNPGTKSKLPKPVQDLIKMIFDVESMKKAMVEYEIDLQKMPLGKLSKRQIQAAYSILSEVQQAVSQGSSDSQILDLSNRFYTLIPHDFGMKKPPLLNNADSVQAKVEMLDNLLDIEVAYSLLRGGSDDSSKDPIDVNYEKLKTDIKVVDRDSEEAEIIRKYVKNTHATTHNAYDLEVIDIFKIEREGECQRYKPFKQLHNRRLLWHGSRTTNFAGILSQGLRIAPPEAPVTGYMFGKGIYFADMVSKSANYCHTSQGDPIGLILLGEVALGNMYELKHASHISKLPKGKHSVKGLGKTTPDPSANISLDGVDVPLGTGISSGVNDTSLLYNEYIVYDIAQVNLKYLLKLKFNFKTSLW

[3] = system: SW-620; assay: Cytotoxicity potentiation of Topotecan in human lung carcinoma SW620 cell line by the compound as potentiation factor at 50% growth inhibition; format: functional; details: in the assay text read “human colon carcinoma” for “human lung carcinoma”; procedure, shortened: as §2
[4] = system: A549; assay: Cytotoxic potentiation of Topotecan (TP) by the compound in human lung carcinoma A549 cell line; format: functional, cell-based; procedure, shortened: as §2
[5] = molecular target: T1, Poly [ADP-ribose] polymerase 1; remark: listed apart in the source
[6] = system: LoVo; assay: Cytotoxic potentiation of Topotecan (TP) by the compound in human colorectal carcinoma LoVo cell line; format: functional, cell-based; procedure, shortened: as §2
[7] = system: LoVo; assay: Cytotoxic potentiation of Tomozolomide (TM) by the compound in human colorectal carcinoma LoVo cell line; format: functional, cell-based; procedure, shortened: as §2
[8] = system: SW-620; assay: Cytotoxic potentiation of Topotecan (TP) by the compound in human colon carcinoma SW620 cell line; format: functional, cell-based; procedure, shortened: as §2
[9] = system: A549; assay: as §1; format: functional; procedure, shortened: as §2; remark: listed apart in the source
[10] = system: LoVo; assay: Cytotoxic potentiation of Topotecan (TP) by the compound in (human colorectal cancer LoVo cell line; format: functional, cell-based; procedure, shortened: as §2

Ki [2] [nM]	Compound	PF50 [1]	further results
–	O=C1NCCc2c(-c3ccccc3)[nH]c3cccc1c23	1.8	–
8	O=C1NCCc2c(-c3ccc[nH]3)[nH]c3cccc1c23	–	–
–	CN(C)Cc1ccc(-c2[nH]c3cccc4c3c2CNC4=O)cc1	2.2	–
370	O=C1NCCc2c(O)[nH]c3cccc1c23	–	–
–	O=C1NCCc2c(-c3ccc(Cn4cccc4)cc3)[nH]c3cccc1c23	2	PF50 [3]: 1.8; IC50 [4]: 12 nM; Ki [5]: 6 nM; IC50 [6]: 6.5 nM; IC50 [7]: 76000 nM; IC50 [8]: 1.8 nM; PF50 [9]: 2
7	Nc1cccc(-c2[nH]c3cccc4c3c2CCNC4=O)c1	–	–
–	Cn1c(-c2ccccc2)c2c3c(cccc31)C(=O)NCC2	1.7	–
–	O=C1NCCc2c[nH]c3cccc1c23	1.1	–
6	O=C1NCCc2c(-c3cccc(C(F)(F)F)c3)[nH]c3cccc1c23	–	–
–	CN1CCc2c(-c3ccccc3)n(C)c3cccc(c23)C1=O	1.2	–
–	O=C1NCCc2c(-c3ccc(F)cc3)[nH]c3cccc1c23	2.3	–
8	CN(C)Cc1cccc(-c2[nH]c3cccc4c3c2CCNC4=O)c1	2.1	–
11	N#Cc1[nH]c2cccc3c2c1CCNC3=O	–	–
6	COc1ccc(-c2[nH]c3cccc4c3c2CCNC4=O)cc1	–	–
23	O=C1NCCc2c(C(c3ccccc3)c3ccccc3)[nH]c3cccc1c23	–	–
–	Cn1nnc2c(C(N)=O)ncn2c1=O [TEMOZOLOMIDE]	–	IC50 ([10]; in the assay text read “Temozolomide (TM)” for “Topotecan (TP)”): 595000 nM
< 5	O=C1NCc2c(-c3ccccc3)[nH]c3cccc1c23	–	–
< 5	CN(C)Cc1cccc(-c2[nH]c3cccc4c3c2CNC4=O)c1	–	–
–	CN(C)Cc1ccc(-c2[nH]c3cccc4c3c2CCNC4=O)cc1	2.4	–
–	CC[C@@]1(O)C(=O)OCc2c1cc1n(c2=O)Cc2cc3c(CN(C)C)c(O)ccc3nc2-1 [TOPOTECAN]	–	IC50 [10]: 11.6 nM; IC50 [4]: 24 nM; IC50 [8]: 3.2 nM

Compound	Ki [2] [nM]	PF50 [1]	further results
COc1[nH]c2cccc3c2c1CCNC3=O	10	–	–
